OX1R antag-1 = antagonists of human orexin 1 receptor; inhibition, % at 5 µM; hit rate 0.43% among 330,000; AID 434989; CHO/OX1R cells, Fluo-8 calcium fluorescence, orexin A; O43613;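 active = inhibition above its plate's threshold, mean inhibition of all tested compounds on the plate plus 3 SD, cut at about 37% in these data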
GalR3 antagonist = blocks the human galanin receptor 3 | HEK293 GalR3-CNG cAMP membrane potential fluorescence; galR3 body fused to GalR1 C-terminus | O60755 | hit rate 0.44% among 360,000 | inhibition, % at 3 µM;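 active = inhibition above the screen-wide average plus 3 SD, cut at about 13% in these data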;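 also: forskolin and galanin both at EC90 stimulate the cells; cAMP rise reported by CNG channel membrane potential dye signal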
CHO parental Ca = counter-screen: ATP calcium response change in parental CHO cells. parental CHO-K1, ATP-induced calcium, Fluo-8 fluorescence. inhibition, % at 5.6 µM. hit rate 0.63% among 330,000. AID 463079;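 active = inhibition above that plate's mean sample inhibition plus 3 SD, cut at about 26% in these data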
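Material: Parental CHO cells | Reagent: ATP | Compound dosing: Single nominal dose of 5.6 µM per compound | Detection: Intracellular calcium via Fluo-8 no-wash fluorescent dye | Read-out: % inhibition of ATP-induced calcium mobilization | Benchmarks: Low control ATP plus DMSO, high control DMSO only | Replicates: Singlicate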
GPR7 antagonist = blocks human GPR7 receptor signaling; P48145; GPR7-expressing cells, fluorescence antagonist assay; inhibition, % at 4.4 µM; hit rate 1.1% among 290,000; AID 1861; in the data active = inhibition above about 16%, passing the limit was not always enough;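 also: cells stimulated with the agonist NPW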
Target sequence (P48145 whole entry, looked up): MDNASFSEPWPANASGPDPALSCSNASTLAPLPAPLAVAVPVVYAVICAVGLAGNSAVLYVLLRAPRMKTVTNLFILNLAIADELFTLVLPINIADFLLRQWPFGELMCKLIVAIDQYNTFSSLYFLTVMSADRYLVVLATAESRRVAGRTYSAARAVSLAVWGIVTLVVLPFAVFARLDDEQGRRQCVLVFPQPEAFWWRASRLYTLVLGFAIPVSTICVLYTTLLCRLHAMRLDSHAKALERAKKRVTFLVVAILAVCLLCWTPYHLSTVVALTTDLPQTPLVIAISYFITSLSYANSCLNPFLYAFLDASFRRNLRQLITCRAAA
OX1R antag-2 = blocks the human orexin 1 receptor. hit rate 1.8% among 330,000. OX1R-expressing cells, FRET antagonist read-out. inhibition, % at 6.6 µM; in the data active = inhibition mostly above about 38%, no sharp cut-off; inactive = mostly below about 40%
Numbers stand for hits; . = inactive; / = not tested or not shown. Only some compounds are listed: those with a hit (about 3.1% of all), similar ones and a draw of the others.

SMILES	OX1R antag-1	GalR3 antagonist	CHO parental Ca	GPR7 antagonist	OX1R antag-2
COc1ccc(NC(=O)c2cc3c(Cl)nc4ccccc4c3s2)cc1OC	.	.	.	.	66
CC(C)[C@@H](C)/C=C/[C@@H](C)[C@H]1CC[C@@H]2[C@]1(C)CCC1[C@]23C=C[C@]2(C[C@@H](O)CC[C@]12C)N(C(=O)Cc1ccccc1)O3 (stereo partly drawn)	/	.	/	/	/
CC(=O)Nc1ccc(NC(=O)CSc2nc3c(=O)n(C)c(=O)n(C)c3n2C)cc1	/	.	/	/	/
CC1Cc2ccccc2N1C(=O)COC(=O)c1ccc([N+](=O)[O-])o1 (stereo not drawn)	.	.	.	/	40
CC1(C)CC(N2CCCC2)=CC(=[N+]2CCCCCC2)C1	.	55	.	26	.
COC(=O)c1cc(NC(=O)Nc2ccccc2)ccc1Cl	.	.	49	.	.
Cn1c(N)c(C(=O)COC(=O)Cc2ccsc2)c(=O)n(C)c1=O	.	.	.	20	.
CCCOc1ccc(C(=O)NNC(=S)NC(=O)c2ccco2)cc1	86	.	70	.	.
O=[N+]([O-])c1cc(-c2ncccn2)c([N+](=O)[O-])s1	.	.	.	.	64
CC(C)(C)S(=O)N1Cc2cc(CO)cc(-c3ccccc3)c2[C@@H]1CCO (stereo partly drawn)	/	.	/	/	/
CN1CCN(S(=O)(=O)c2cccc3nsnc23)CC1	.	.	.	.	40
Cc1cccc(-n2c(=O)c(C#N)cc3c(=O)n4ccccc4nc32)c1	.	.	.	.	60
O=C(CCN1C(=O)c2cccc3cccc(c23)C1=O)NCc1cccnc1	.	.	.	.	47
CN(C)C(CNC(=O)c1coc2ccccc2c1=O)c1ccccc1 (stereo not drawn)	.	.	.	.	.
COc1ccc(-c2nc3cc(C)c(Br)c(C)n3c2CC(C)(C)C)cc1OC	/	.	/	/	/
CCN(CC)C(=O)Cn1cc(C(=O)C(=O)NCCc2c[nH]c3ccccc23)c2ccccc21	.	.	.	.	46
CCCCNC(=O)C1c2ccccc2OCC(=O)N1Cc1ccccc1 (stereo not drawn)	/	.	/	/	/
Cn1c(SCC(=O)N2CCOCC2)nnc1-c1ccncc1	.	.	.	.	.
CCOC(=O)CC1C(=O)NCCN1c1nc2ccc(C)cn2c(=O)c1/C=C1\SC(=S)N(CC(C)C)C1=O (stereo not drawn)	49.4	/	27.1	.	.
Cc1ccc(C2C3=C(CCCC3=O)Nc3c2c(C)nn3-c2ccccn2)o1 (stereo not drawn)	.	/	.	.	.
CC(C)Oc1ccc(Br)cc1C(=O)N/N=C/c1c[nH]c2ccccc12	.	.	.	.	40
Cc1ccccc1CN1[C@@H](C)[C@H](c2ccccc2)Oc2cccc(NCC(C)C)c2S1(=O)=O	/	.	/	/	/
COC(=O)[C@]12C[C@H](CC(=O)NCc3cccs3)C(=O)N(Cc3ccc4c(c3)OCO4)C1=C[C@H](COCc1ccccc1)O[C@@H]2C	/	.	/	/	/
COC(=O)C1=C(C)N(Cc2ccccc2C(F)(F)F)C(=NCc2ccc3c(c2)OCO3)NC1c1cccc(Cl)c1 (stereo not drawn)	/	.	/	/	/
COc1ccc(NC(=O)COc2ccc(/C=C/c3cccc[n+]3C)cc2OC)cc1	.	.	.	.	.
SMILES	OX1R antag-1	GalR3 antagonist	CHO parental Ca	GPR7 antagonist	OX1R antag-2
COc1ccc(N2CCN(C(=O)c3ccc4c(c3)CCN4S(C)(=O)=O)CC2)cc1	/	.	/	/	/
COc1ccc(NC(=O)c2cccc(N3C(=O)C4C5C=CC(C6CC56)C4C3=O)c2)cc1 (stereo not drawn)	.	.	.	.	.
COc1ccc(CNCCc2ccc(Cl)cc2)cc1OCc1ccccc1	.	/	42	.	.
c1ccc(CNc2nc(-c3cccs3)nc3ccccc23)nc1	.	.	.	.	54
COc1ccc(Cn2nc(C)cc2C)cc1OC	.	.	99	.	.
Cc1ccc(-c2nnn(CC(=O)N(c3ccccc3F)C(C(=O)NC3CCCC3)c3ccco3)n2)o1 (stereo not drawn)	.	/	.	.	45.1
COc1cccc([C@@H]2CC=C(C(=O)O)[C@H](c3ccccc3)N2S(=O)(=O)c2ccc(C)cc2)c1	.	.	.	/	.

High-throughput results as filed in PubChem BioAssay.
